The structures appear in SMILES notation.

Results on 25 compounds are retold here after ChEMBL document CHEMBL1137155, “Identification of [(naphthalene-1-carbonyl)-amino]-acetic acid derivatives as nonnucleoside inhibitors of HCV NS5B RNA dependent RNA polymerase” (Bioorg Med Chem Lett, 2004).

Chain of RNA-directed RNA polymerase (O39930 whole entry, the tested form may be a part): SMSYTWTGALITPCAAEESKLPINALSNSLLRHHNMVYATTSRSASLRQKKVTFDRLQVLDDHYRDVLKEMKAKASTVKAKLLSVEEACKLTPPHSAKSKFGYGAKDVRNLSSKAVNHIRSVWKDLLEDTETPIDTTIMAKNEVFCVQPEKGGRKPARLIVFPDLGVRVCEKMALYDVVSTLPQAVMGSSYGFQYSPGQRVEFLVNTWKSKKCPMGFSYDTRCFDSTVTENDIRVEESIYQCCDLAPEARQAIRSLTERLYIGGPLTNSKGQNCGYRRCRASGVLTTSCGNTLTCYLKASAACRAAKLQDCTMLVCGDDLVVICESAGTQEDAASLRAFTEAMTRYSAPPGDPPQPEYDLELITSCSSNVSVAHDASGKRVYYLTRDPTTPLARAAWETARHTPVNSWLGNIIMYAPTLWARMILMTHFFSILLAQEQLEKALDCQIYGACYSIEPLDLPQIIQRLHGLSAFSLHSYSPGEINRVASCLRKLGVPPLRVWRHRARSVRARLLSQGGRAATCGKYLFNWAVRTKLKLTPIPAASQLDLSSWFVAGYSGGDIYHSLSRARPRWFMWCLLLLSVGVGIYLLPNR

The first assay addresses DNA polymerase beta (Homo sapiens, UniProt P06746). As to the kind of experiment: Inhibitory concentration against human beta polymerase.
Regarding `COC(=O)N(CC(=O)O)C(=O)c1c(Cl)ccc2c(C(F)(F)F)c(OC)ccc12`, the IC50 – broadly, the midpoint of a concentration-inhibition curve – is > 100 µM.

The target of the next assay is RNA-directed RNA polymerase (Hepacivirus hominis, UniProt O39930). As to the kind of experiment: Inhibitory concentration against HCV NS5B RNA dependent RNA polymerase. In outline:
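Enzyme: recombinant C-terminally truncated NS5B from genotype 1b, BK strain. Inhibitor was pre-incubated with the enzyme for 15 min. An RNA template, NTPs and [α-32P]GTP were then added, and the reaction ran for 2 h at room temperature. Product RNA was collected by filtration, and incorporated radioactivity was measured by scintillation counting.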
Compound `C#CCOC(=O)N(CC(=O)O)C(=O)c1c(Br)ccc2c(C(F)(F)F)c(OC)ccc12` came in with an IC50 of 2900 nM.

Compound `COc1ccc2c(C(=O)N(CC(=O)O)CC(=O)O)cccc2c1C(F)(F)F` returned an IC50 of 900 nM.

In the case of `C=CCOC(=O)N(CC(=O)O)C(=O)c1c(Br)ccc2c(C(F)(F)F)c(OC)ccc12`, 3300 nM corresponded to half-maximal inhibition (IC50).

Turning to `CCCOC(=O)N(CC(=O)O)C(=O)c1c(Br)ccc2c(C(F)(F)F)c(OC)ccc12`, half-maximal inhibition (IC50) was put at 4900 nM.

For `COc1ccc2c(C(=O)N(CC(=O)O)C(=O)OCC(C)(C)C)c(Br)ccc2c1C(F)(F)F`, it took 6400 nM to reach half-maximal inhibition (IC50).

In turn, `COc1ccc2c(C(=O)NC(CCC(=O)O)C(=O)O)c(Br)ccc2c1C(F)(F)F` (stereo unspecified) gave an IC50 of 120 nM.

`COc1ccc2ccccc2c1C(=O)NC(CC(=O)O)C(=O)O` (stereo unspecified): the IC50 is > 10000 nM.

The compound `COc1ccc2c(C(=O)NC(CC(=O)O)C(=O)O)cccc2c1Br` (stereo unspecified) gave an IC50 of 1200 nM.

In the case of `COc1ccc2c(C(=O)NC(CC(=O)O)C(=O)O)cccc2c1C(F)(F)F` (stereo unspecified), 1300 nM corresponded to half-maximal inhibition (IC50).

The compound `COc1ccc2c(C(=O)NC(CCC(=O)O)C(=O)O)cccc2c1C(F)(F)F` (stereo unspecified) returned an IC50 of 490 nM.

For `COc1ccc2c(C(=O)N(CC(=O)O)C(=O)OCC(C)C)c(Br)ccc2c1C(F)(F)F`, the half-maximal inhibitory concentration (IC50) was 7700 nM.

As for `COC(=O)N(CC(=O)O)C(=O)c1c(-c2ccc(Cl)cc2)ccc2c(C(F)(F)F)c(OC)ccc12`, the concentration for half-maximal inhibition (IC50) is > 20000 nM.

`COC(=O)N(CCC(=O)O)C(=O)c1c(Br)ccc2c(C(F)(F)F)c(OC)ccc12`: the IC50 is > 10000 nM.

The compound `COc1ccc2c(C(=O)NC(CC(=O)O)C(=O)O)c(F)ccc2c1C(F)(F)F` (stereo unspecified) yielded a half-inhibitory concentration (IC50) of 2100 nM.

Consider `COc1ccc2c(C(=O)N(C)CC(=O)O)c(Cl)ccc2c1C(F)(F)F`, for which the IC50 is 5100 nM. This IC50 lies about 2.4-fold higher than the previous one.

For the compound `COC(=O)N(CC(=O)O)C(=O)c1cccc2c(C(F)(F)F)c(OC)ccc12`, the IC50 was > 26000 nM.

Compound `COc1ccc2c(C(=O)N(C)CC(=O)O)c(Br)ccc2c1C(F)(F)F` returned a half-inhibitory concentration (IC50) of 2000 nM.

As to `COc1ccc2c(C(=O)NC(CC(=O)O)C(=O)O)c(Br)ccc2c1C(F)(F)F` (stereo unspecified), the IC50 was determined as 910 nM.

In turn, `COc1ccc2c(C(=O)NC(CCC(=O)O)C(=O)O)c(F)ccc2c1C(F)(F)F` (stereo unspecified) registered an IC50 of 1400 nM.

Consider `COc1ccc2c(C(=O)NC(CCC(=O)O)C(=O)O)cccc2c1Br` (stereo unspecified), for which the IC50 came to 590 nM.

Turning to `CCOC(=O)N(CC(=O)O)C(=O)c1c(Br)ccc2c(C(F)(F)F)c(OC)ccc12`, the 50% inhibitory concentration (IC50) came to 3100 nM.

Take `COC(=O)N(CC(=O)O)C(=O)c1c(OC)ccc2c(C(F)(F)F)c(OC)ccc12`: 11300 nM corresponded to half-maximal inhibition (IC50).

In the case of `COC(=O)N(CC(=O)O)C(=O)c1c(Br)ccc2c(C(F)(F)F)c(OC)ccc12`, half-maximal inhibition (IC50) was put at 1400 nM.

Consider `COC(=O)N(CC(=O)O)C(=O)c1c(F)ccc2c(C(F)(F)F)c(OC)ccc12`, for which half-maximal inhibition (IC50) required 15200 nM.

Regarding `COC(=O)N(CC(=O)O)C(=O)c1c(Cl)ccc2c(C(F)(F)F)c(OC)ccc12`, 5000 nM corresponded to half-maximal inhibition (IC50). This IC50 lies about 3-fold lower than the previous one.
